# High-throughput results as filed in PubChem.
# CaV13 FRET inh: Disruptors of the CACNA1D IQ motif to Ca2+-dependent inactivation inhibitor domain association, primary screening, Förster resonance energy transfer in intact living … | inhibition, % at 12.3 µM | AID 743397 | HEK cells, CFP/YFP FRET ICDI-IQ, plate reader, 10 min; percent FRET-ratio fall versus neutral wells | 340,000 compounds, 0.098% hits;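 active means mean replicate inhibition of at least 30% and at least 1% of replicates passing that level; inconclusive means only one of the two criteria is met; inactive means neither criterion is met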
# DENV2 CPE: inhibitors of DENV2 cytopathic effect, primary screen, cell-based, plate reader, single concentration; CPE inhibition, % at 9.99 µM; 350,000 compounds, 1.7% hits; DENV2-infected cells, cytopathic effect rescue; in the data active means CPE inhibition above about 20%, passing the limit was not always enough; inconclusive means no clear call, values can overlap the other calls; tested in BHK-21 cells
# CASP6 VEID inh: human caspase-6 inhibitors, primary screen, biochemical, VEID-R110 fluorescence, single point, set 2. P55212. purified caspase-6, Z-VEID-R110 cleavage fluorescence. inhibition, % at 12.5 µM. 350,000 compounds, 0.53% hits;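 active means mean inhibition across replicates at least about 35%, with every replicate also reaching that limit, limit read from the data; inconclusive means only one of the two criteria met; inactive means neither criterion met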
# Target sequence (P55212 24-179 limits assumed): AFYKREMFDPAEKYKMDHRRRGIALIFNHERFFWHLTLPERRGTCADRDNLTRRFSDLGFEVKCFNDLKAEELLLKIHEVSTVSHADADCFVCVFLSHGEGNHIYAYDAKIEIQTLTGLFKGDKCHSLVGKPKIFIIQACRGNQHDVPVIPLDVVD
# Target sequence (P55212 194-293 limits assumed): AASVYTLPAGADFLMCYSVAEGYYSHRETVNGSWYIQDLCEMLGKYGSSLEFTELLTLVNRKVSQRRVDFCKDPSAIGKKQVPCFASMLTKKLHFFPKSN
# XiGFP reactiv: activators of inactive X chromosome reactivation, primary screen, imaging, XiGFP fibroblasts, GFP high-content imaging, set 2; XiGFP mouse fibroblasts, % GFP-positive cells imaging, 3 d; cells co-treated with 5-aza-dC sensitizer; scaled so ellipticine positive control = 100%; activation, % at 7.58 µM; 360,000 compounds, 0.055% hits; AID 743238, 2013;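 active means mean normalized replicate activation at least 10% and every replicate at or above 10%; inconclusive means only one of the two criteria met; inactive means mean below 10% and not all replicates reach 10%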
#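 assay system = SV40-immortalized XiGFP fibroblast cells, line 68-5-11 | buffer or medium = DMEM plus 5-aza-dC sensitizer | doses = single-point pinned compound dosing | times = 3-day compound exposure, then 15 min fixation at room temperature | benchmarks = positive control ellipticine, 6 µM final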
# FN deposit inh: inhibitors of fibronectin matrix deposition, primary screen, AH1F cells, Alexa488-fibronectin fluorescence, plate reader | AH1F fibroblasts, overnight | inhibition, % at 12.6 µM | 350,000 compounds, 0.086% hits | AID 743247, 2014;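 active means mean inhibition across replicates of 30% or more, regardless of how many single replicates reach that level; inconclusive means mean under 30% yet at least half of replicates reach 30%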
#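 Test system: AH1F fibroblast monolayer depositing Alexa488-labelled fibronectin into matrix. Input: 10000 cells per well. Technique: fluorescence, ex 485 nm, em 525 nm. Buffer or medium: DMEM plus 2% serum, read in PBS. Timing: 1 h cell adhesion before compound, then overnight fibronectin incubation. Compound: single dose, pinned. Read-out basis: inhibition from reduced deposited-fibronectin fluorescence.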
# Hits are given with their value; 0 = inactive; ? = inconclusive; - = no result shown; + = active, no number; ! = not active in a repeat. Shown are actives, neighbours in structure and some others; about 2% of the full set was active somewhere.
SMILES,CaV13 FRET inh,DENV2 CPE,CASP6 VEID inh,XiGFP reactiv,FN deposit inh
CCNc1nc2nc3ccc(C)cn3c(=O)c2cc1C(=O)NCC1CCCO1 (stereo not drawn),+,0,0,0,0
COC(=O)[C@H]1[C@H](CO)[C@H]2Cn3c(cccc3=O)[C@H]2N1CC1CCCC1,-,0,0,0,-
O=C(NC1CCCC1)[C@@H]1[C@@H](CO)[C@@H]2Cn3c(ccc(-c4ccccc4)c3=O)[C@H]1N2CC1CC1,-,24.8,0,0,-
Nc1ccc(C(=O)N/N=C/c2cn(Cc3ccc(F)cc3)c3ccccc23)cc1,-,?,73.2,0,-
O=C(Cn1c2ccc(F)cc2c2nc3n(c(=O)c21)CCS3)NC1CCCC1,0,0,52.3,0,0
C[C@H]1CCCCO[C@@H](CN(C)C(=O)Nc2ccc(C(F)(F)F)cc2)[C@@H](C)CN([C@@H](C)CO)C(=O)c2cc(NS(=O)(=O)c3ccccc3)ccc2O1,-,0,0,0,0
C[C@@H]1CN([C@@H](C)CO)S(=O)(=O)c2ccc(Br)cc2O[C@H]1CN(C)S(=O)(=O)c1ccc(F)cc1,-,0,0,0,0
COc1ccc(/C=C2\C(=O)NC(=O)c3ccccc32)cc1OC,0,0,93,0,0
CCOc1ccc(C(=O)N/N=C/c2ccc(-c3ccc(S(=O)(=O)Nc4ncccn4)cc3)o2)cc1,0,-,-,-,0
CO[C@H]1CN(C)C(=O)c2ccc(NC(=O)C3CCCCC3)cc2OC[C@@H](C)N(C(=O)c2ccccc2)C[C@H]1C,-,0,0,0,0
Cn1nc(C(F)(F)F)c(-c2ccc(Br)cc2)c1NC(=O)c1nccnc1C(=O)O,0,0,0,0,0
CCC(=O)N(C1=C(NC(C)C)C(=O)c2ccccc2C1=O)C(C)C,0,0,44,0,0
Cc1cccc(N=O)n1,0,0,0,0,0
CCc1ccc2c(F)cccc2n1,0,60,0,0,0
Cc1cccc(S(=O)(=O)N2CC[C@@H]3[C@@H](CO)N(C)c4ccc(-c5ccccc5F)cc4[C@@H]32)c1,-,34.6,0,0,0
Cc1ccc(S(=O)(=O)Nc2ccc3c(c2)CC(=O)N([C@@H](C)CO)C[C@H](C)[C@@H](CN(C)Cc2ccc(-c4ccccc4)cc2)O3)cc1,-,0,0,0,0
COc1cccc(NC2=C(NCCO)C(=O)c3ccccc3C2=O)c1,0,?,0,0,0
CCN1CCN(Cc2ccc(NC(=O)c3ccc(C)c(NC(=O)c4cc(-c5ccc(Br)cc5)n[nH]4)c3)cc2C(F)(F)F)CC1,0,36,0,0,0
C[C@H](CO)N1C[C@H](C)[C@@H](CN(C)C(=O)NC2CCCCC2)Oc2ccc(NC(=O)CCC(F)(F)F)cc2CC1=O,-,32,0,0,0
C[C@H]1CCCCO[C@@H](CN(C)Cc2ccc(C(F)(F)F)cc2)[C@@H](C)CN([C@@H](C)CO)C(=O)c2cc(NS(=O)(=O)c3ccc(F)cc3)ccc2O1,-,0,0,0,0
O=C(COC(=O)c1ccc(S(=O)(=O)NCc2ccco2)cc1)Nc1ccc(Cl)cn1,0,0,46.1,0,0
CCC1(C)Cc2c(C#N)c(N)sc(=S)c2CO1 (stereo not drawn),0,-,0,-,0
COc1cc(/C=C/C(=O)NNC(=O)c2cccc(S(=O)(=O)N(C)C)c2)cc(OC)c1OC,0,0,0,0,0
COCC(=O)Nc1ccc2c(c1)C(=O)N(C)C[C@@H](OC)[C@H](C)CN(Cc1ccccn1)[C@H](C)CO2,-,0,-,0,0
CC(=O)NS(=O)(=O)c1ccc(NC(=O)/C=C/c2ccco2)cc1,0,0,0,0,0
SMILES,CaV13 FRET inh,DENV2 CPE,CASP6 VEID inh,XiGFP reactiv,FN deposit inh
CC(C)OCCOc1ccc2oc(-c3ccco3)cc(=O)c2c1,0,0,35,0,0
CC(NC(=O)CN1CCCC1)c1ccccc1 (stereo not drawn),0,23.6,0,0,0
Cc1ccccc1NC(=S)NC1CCCC1,0,0,0,0,0
O=C(CSc1nnc(NC(=O)c2ccccc2F)s1)NC1CCCC1,0,0,0,0,0
O=C(/C=C/c1cccs1)N1CCC2(CC1)Oc1ccc(Cl)cc1C(=O)C21CC(c2cccnc2)=NO1 (stereo not drawn),0,0,0,0,31
C[C@@H]1CN([C@@H](C)CO)C(=O)c2cc(C#CCN(C)C)cnc2O[C@@H]1CN(C)C(=O)c1cccc(F)c1,-,0,0,0,0
Cc1ccc(S(=O)(=O)Nc2ccc3c(c2)CC(=O)N([C@H](C)CO)C[C@H](C)[C@@H](CN(C)C(=O)Nc2ccccc2)O3)cc1,-,0,0,0,-
C[C@H](CO)N1C[C@H](C)[C@H](CN(C)Cc2ccc(C(=O)O)cc2)Oc2ccc(NC(=O)Nc3ccc4c(c3)OCO4)cc2C1=O,-,0,0,0,-
CC(=O)N1CC(=O)N2[C@H](CO)[C@@H](c3ccc(C#Cc4cccnc4)cc3)[C@@H]2C1,-,26.5,0,0,-
C[C@@H]1CCCCO[C@@H](CN(C)C(=O)Nc2ccc(C(F)(F)F)cc2)[C@H](C)CN([C@@H](C)CO)C(=O)c2cc(NS(=O)(=O)c3ccccc3)ccc2O1,-,54.2,0,0,0
COc1ccccc1-c1cn(CC[C@H]2CC[C@H](NC(=O)NC(C)C)[C@H](CO)O2)nn1,-,0,0,0,0
CCNC(=O)[C@H]1[C@H](CO)[C@H]2Cn3c(ccc(C4=CCCC4)c3=O)[C@@H]1N2Cc1ccncc1,-,0,0,0,-
O=C(CSc1nc2ccsc2c(=O)n1CC1CCC(C(=O)O)CC1)c1ccc(Cl)cc1 (stereo not drawn),0,0,43,0,0
COc1ccc(NC(=O)N[C@@H]2CC[C@@H](CCn3cc(-c4ccccc4)nn3)O[C@@H]2CO)cc1,-,0,0,0,-
C[C@H]1CN([C@@H](C)CO)S(=O)(=O)c2ccc(C3=CCCC3)cc2O[C@H]1CN(C)C(=O)C1CCC1,-,21,0,0,-
CC1(C(=O)NCc2cccc(C(F)(F)F)c2)CCN1Cc1ccc(-c2ccccc2)o1 (stereo not drawn),0,0,0,0,0
CC(C)C(NS(=O)(=O)c1ccc2c(c1)C(C)(C)C(=O)N2C)C(=O)NCc1ccccc1Cl (stereo not drawn),0,80,0,0,0
CO[C@@H]1CN(C)C(=O)c2ccc(NC(=O)CC(F)(F)F)cc2OC[C@H](C)N(C(C)=O)C[C@@H]1C,-,108,0,0,0
COc1c(Cl)cc(Br)c(OC)c1C(=O)NC(=O)Nc1nc(C)cc(C)n1,0,32.0,0,0,0
CC(C)C[C@H](NC(=O)c1nc[nH]c1C(=O)NC1CCN(C(=O)OC(C)(C)C)CC1)C(=O)OCc1ccccc1,0,0,0,0,0
C[C@@H]1CCCCO[C@@H](CN(C)Cc2ccccc2)[C@@H](C)CN([C@H](C)CO)C(=O)c2cc(NC(=O)Nc3cccc4ccccc34)ccc2O1,0,21!,0,0,0
COc1ccc(NC(=O)N(C)C[C@H]2Oc3c(NS(=O)(=O)c4cccs4)cccc3C(=O)N([C@@H](C)CO)C[C@H]2C)cc1,-,0,0,0,-
S=C(NCC1CCCO1)Nc1ccc(Cl)cc1 (stereo not drawn),0,0,0,0,0
